Experimental data: ChEMBL document CHEMBL3632606, “Structural Optimization of Indole Derivatives Acting at Colchicine Binding Site as Potential Anticancer Agents” (ACS Med Chem Lett, 2015)
Activity calls are given as the source filed them. The rule behind the calls is not given here.

Experiments:
PC-3 [1] = experiment: Cytotoxicity against human PC3 cells after 48 hrs by MTS assay; type: functional, cell-based; settings: PC-3, 48 h
[2] = Half life in human liver microsomes at 2 uM by LC-MS/MS analysis; type: ADME
A-375 [3] = experiment: Cytotoxicity against human A375 cells after 48 hrs by MTS assay; type: functional, cell-based; settings: A-375, 48 h
M14 = experiment: Cytotoxicity against human M14 cells after 48 hrs by MTS assay; type: functional, cell-based; settings: M14, 48 h
DU-145 [4] = experiment: Cytotoxicity against human DU145 cells after 48 hrs by MTS assay; type: functional, cell-based; settings: DU-145, 48 h
[5] = Cytotoxicity against human M14/LCC6R1 cells after 48 hrs by MTS assay; type: functional, cell-based; settings: M14/LCC6R1, 48 h
PC-3 [6] = experiment: Cytotoxicity against human paclitaxel-resistant PC3 cells after 48 hrs by MTS assay; type: functional, cell-based; settings: PC-3, 48 h
DU-145 [7] = experiment: Cytotoxicity against human paclitaxel-resistant DU145 cells after 48 hrs by MTS assay; type: functional, cell-based; settings: DU-145, 48 h
[8] = Half life in mouse liver microsomes at 2 uM by LC-MS/MS analysis; type: ADME
[9] = Cytotoxicity against human WM164 cells after 48 hrs by MTS assay; type: functional, cell-based; settings: WM164, 48 h
LNCaP = experiment: Cytotoxicity against human LNCAP cells after 48 hrs by MTS assay; type: functional, cell-based
[10] = Cytotoxicity against human PPC1 cells after 48 hrs by MTS assay; type: functional, cell-based; settings: PPC-1, 48 h
Tubulin (Sus scrofa) = Tubulin (Sus scrofa) (UniProt P02554+P02550); experiment: Inhibition of porcine tubulin polymerization measured every 1 min for 60 mins; type: protein assay
Procedure, shortened: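 In vitro microtubule polymerization run with test agents at 5 or 10 μM. Vehicle, paclitaxel (5 μM) and colchicine (5 μM) were run as controls under the same conditions. Curves are from a representative experiment.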

A-375 [11] = experiment: Cell cycle arrest in human A375 cells at 10 nM after 24 hrs using propidium iodide staining by flow cytometry analysis; type: functional, cell-based
Procedure, shortened: (§1)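 Cells treated with test agents for 24 h, then cell cycle distribution measured by flow cytometry; G2/M fraction compared with a vehicle-treated control group; N = 3.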

A-375 [12] = experiment: Cell cycle arrest in human A375 cells assessed as accumulation at G2/M phase at 50 nM after 24 hrs using propidium iodide staining by flow cytometry analysis (reference value: 4 +/- 0.5%); type: functional; procedure, shortened: as §1
PC-3 [13] = experiment: Cell cycle arrest in human PC3 cells assessed as accumulation at G2/M phase at 10 nM after 24 hrs using propidium iodide staining by flow cytometry analysis; type: functional, cell-based; procedure, shortened: as §1
[14] = Lipophilicity, log P of the compound; type: physicochemical; settings: octanol/water

Chain of Tubulin (Sus scrofa) (P02550 whole entry, looked up): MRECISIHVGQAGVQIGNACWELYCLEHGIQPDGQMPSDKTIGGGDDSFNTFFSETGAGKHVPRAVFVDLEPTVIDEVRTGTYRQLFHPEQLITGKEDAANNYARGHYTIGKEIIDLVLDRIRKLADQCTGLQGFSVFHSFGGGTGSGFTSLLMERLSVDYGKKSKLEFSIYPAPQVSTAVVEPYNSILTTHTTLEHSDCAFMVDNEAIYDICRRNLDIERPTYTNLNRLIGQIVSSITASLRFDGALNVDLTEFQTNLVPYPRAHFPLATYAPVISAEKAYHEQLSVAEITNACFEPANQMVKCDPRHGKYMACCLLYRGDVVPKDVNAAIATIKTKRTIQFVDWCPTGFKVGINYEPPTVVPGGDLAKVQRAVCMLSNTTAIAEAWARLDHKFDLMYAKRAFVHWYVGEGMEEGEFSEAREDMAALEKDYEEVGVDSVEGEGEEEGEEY
Chain of Tubulin (Sus scrofa) (P02554 whole entry, looked up): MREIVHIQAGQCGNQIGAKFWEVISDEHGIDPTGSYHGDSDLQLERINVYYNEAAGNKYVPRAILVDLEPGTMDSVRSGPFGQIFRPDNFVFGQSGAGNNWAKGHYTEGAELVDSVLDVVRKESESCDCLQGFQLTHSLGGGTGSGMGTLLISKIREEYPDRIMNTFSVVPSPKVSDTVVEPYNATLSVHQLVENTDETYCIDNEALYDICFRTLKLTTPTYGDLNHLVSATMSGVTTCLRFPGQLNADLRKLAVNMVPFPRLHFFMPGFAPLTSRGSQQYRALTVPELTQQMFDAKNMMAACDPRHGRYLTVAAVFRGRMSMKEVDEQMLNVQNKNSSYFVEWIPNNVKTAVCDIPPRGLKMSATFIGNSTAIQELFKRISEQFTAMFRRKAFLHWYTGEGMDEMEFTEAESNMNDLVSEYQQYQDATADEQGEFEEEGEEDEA

Row | Compound | IC50 (PC-3 [1]) [nM] | half-life at 2 µM [2] [min] | IC50 (A-375 [3]) [nM] | IC50 (M14) [nM] | IC50 (DU-145 [4]) [nM] | IC50 [5] [nM] | IC50 (PC-3 [6]) [nM] | IC50 (DU-145 [7]) [nM] | half-life at 2 µM [8] [min] | IC50 [9] [nM] | IC50 (LNCaP) [nM] | IC50 [10] [nM] | inhibition (Tubulin (Sus scrofa)) | Activity (A-375 [11]) | Activity (A-375 [12]) [%] | Activity (PC-3 [13]) | logP [14]
1 | COc1cc(-c2nccc3[nH]c(-c4ccc5[nH]ccc5c4)nc23)cc(OC)c1OC | 27 | 45.4 | 22 | 53 | 121 | 116 | 34 | 164 | 16.1 | – | – | – | – | – | – | – | –
2 | Fc1ccc(-c2ccc3ccnc(-c4ccc(F)cc4)c3c2)cc1 | > 30000 | – | > 30000 | > 30000 | > 30000 | – | – | – | – | > 30000 | > 30000 | > 30000 | – | – | – | – | –
3 | COc1cc(-c2nccc3[nH]c(-c4cccc5c4ccn5S(=O)(=O)c4ccccc4)nc23)cc(OC)c1OC | 956 | – | 263 | 670 | 406 | 730 | 570 | 325 | – | – | – | – | – | – | – | – | –
4 | COc1cc(-c2nccc3c2NC(c2cccc4cc[nH]c24)N3)cc(OC)c1OC (stereo not drawn) | 1240 | – | 984 | 1060 | 2540 | 975 | 689 | 3660 | – | – | – | – | – | – | – | – | –
5 | COc1cc(-c2nccc3[nH]c(-c4ccc5cc[nH]c5c4)nc23)cc(OC)c1OC | 8 | 56.3 | 3 | 16 | 12 | 53 | 13 | 12 | 27.7 | – | – | – | Dose-dependent effect | inactive | 65.9 | Active | –
6 | COc1cc(-c2nccc3[nH]c(-c4cccc5ccn(S(=O)(=O)c6ccccc6)c45)nc23)cc(OC)c1OC | 623 | – | 551 | 471 | 1030 | 545 | 525 | > 30000 | – | – | – | – | – | – | – | – | –
7 | Fc1ccc(-c2nccc3ccc(-c4ccc5[nH]ccc5c4)cc23)cc1 | 26 | 30.7 | 66 | 49 | 47 | – | – | – | 2 | 33 | 38 | 28 | – | – | – | – | –
8 | COc1cc(-c2nccc3ccc(-c4ccc5[nH]ccc5c4)cc23)cc(OC)c1OC | 64 | 38.9 | 929 | 74 | 92 | – | – | – | 2.1 | 227 | 81 | 61 | – | – | – | – | 4.63
9 | COc1cc(-c2nccc3[nH]c(-c4cc5ccccc5[nH]4)nc23)cc(OC)c1OC | 170 | – | 175 | 164 | 1700 | 191 | 120 | 2040 | – | – | – | – | – | – | – | – | –
10 | COc1cc(-c2nccc3[nH]c(-c4cccc5cc[nH]c45)nc23)cc(OC)c1OC | 43 | – | 24 | 28 | 177 | 53 | 65 | > 30000 | – | – | – | – | – | – | – | – | –
11 | COc1cc(-c2ccc3ccnc(-c4cc(OC)c(OC)c(OC)c4)c3c2)cc(OC)c1OC | – | – | 10700 | 9740 | – | – | – | – | – | 6670 | – | – | – | – | – | – | –
12 | O=S(=O)(c1ccccc1)n1ccc2c(-c3nc4c(Br)nccc4[nH]3)cccc21 | > 30000 | – | > 30000 | > 30000 | > 30000 | > 30000 | > 30000 | > 30000 | – | – | – | – | – | – | – | – | –
13 | COc1cc(-c2nccc3[nH]c(-c4cccc5[nH]ccc45)nc23)cc(OC)c1OC | 7 | 33.1 | 3 | 14 | 14 | 25 | 12 | 17 | 10.5 | – | – | – | Dose-dependent effect | inactive | 42 | Active | –
14 | COc1cc(C(=O)c2cccc(-c3cc4ccccc4[nH]3)c2)cc(OC)c1OC | 28.2 | 24 | – | – | – | – | – | – | – | – | – | – | – | – | – | – | 4.14
15 | COc1cc(-c2nccc3[nH]c(-c4c[nH]c5ccccc45)nc23)cc(OC)c1OC | 27 | – | 16 | 26 | 222 | 88 | 7 | 74 | – | – | – | – | – | – | – | – | –
16 | c1cc2ccc(-c3ccc4[nH]ccc4c3)cc2c(-c2ccc3[nH]ccc3c2)n1 | 72 | – | 93 | 111 | 113 | – | – | – | – | 147 | 98 | 48 | – | – | – | – | –
